Calls of active or inactive are those of the source. The calls are words filed in the database; no cut-off is given here.
Key:
Homo sapiens = species: Homo sapiens; test: Inhibition of butyrylcholine lipase
Hormone-sensitive lipase = target: T1, Hormone-sensitive lipase (Homo sapiens, UniProt Q05469); test: Inhibition of recombinant human hormone-sensitive lipase
T1 sequence (Q05469 whole entry): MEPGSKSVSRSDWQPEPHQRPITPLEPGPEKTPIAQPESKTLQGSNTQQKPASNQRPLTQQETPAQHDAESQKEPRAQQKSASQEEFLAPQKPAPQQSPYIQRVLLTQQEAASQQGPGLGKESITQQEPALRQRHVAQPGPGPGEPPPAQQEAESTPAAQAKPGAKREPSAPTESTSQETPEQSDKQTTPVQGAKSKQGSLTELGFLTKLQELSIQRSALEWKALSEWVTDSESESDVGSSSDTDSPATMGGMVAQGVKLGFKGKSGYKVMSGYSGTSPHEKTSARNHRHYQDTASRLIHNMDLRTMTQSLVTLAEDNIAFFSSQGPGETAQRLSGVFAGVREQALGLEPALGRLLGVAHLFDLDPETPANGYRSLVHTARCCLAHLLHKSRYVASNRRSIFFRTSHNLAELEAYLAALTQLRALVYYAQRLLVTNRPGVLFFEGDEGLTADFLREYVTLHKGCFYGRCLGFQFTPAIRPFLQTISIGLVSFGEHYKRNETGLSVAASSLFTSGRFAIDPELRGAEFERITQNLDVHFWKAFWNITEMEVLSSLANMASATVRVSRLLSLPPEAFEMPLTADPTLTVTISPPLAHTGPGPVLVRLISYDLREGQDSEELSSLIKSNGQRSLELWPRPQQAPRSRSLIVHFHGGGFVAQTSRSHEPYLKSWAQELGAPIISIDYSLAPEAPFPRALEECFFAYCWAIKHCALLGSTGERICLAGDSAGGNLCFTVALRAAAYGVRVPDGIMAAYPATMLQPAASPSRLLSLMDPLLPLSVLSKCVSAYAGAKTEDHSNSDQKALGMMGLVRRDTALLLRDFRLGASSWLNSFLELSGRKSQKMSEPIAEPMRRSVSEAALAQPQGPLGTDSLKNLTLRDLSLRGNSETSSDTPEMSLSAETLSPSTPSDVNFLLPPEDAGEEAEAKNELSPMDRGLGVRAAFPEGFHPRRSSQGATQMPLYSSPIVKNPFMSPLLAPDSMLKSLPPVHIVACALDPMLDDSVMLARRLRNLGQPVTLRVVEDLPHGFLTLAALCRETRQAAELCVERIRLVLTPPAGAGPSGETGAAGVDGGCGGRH

[1] = Cmax in Sprague-Dawley rat at 1.1 mg/kg, iv and 2 mg/kg, po; type: ADME, organism-based; conditions: in vivo
Summary of the method: (§1)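 Rat PK study, one rat per time point. Dosed i.v. and p.o. by gavage in 10% hydroxypropyl cyclodextrin in phosphate buffer pH 7.0; one compound was given in 20% Tween 80 plus 5% glucose in phosphate buffer pH 7.0. Plasma was diluted 1:1 with 10% methanol and centrifuged, then quantified by turbulent-flow chromatography–MS/MS against plasma calibration curves spanning 10-3000 ng/mL.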

[2] = Clearance in Sprague-Dawley rat at 1.1 mg/kg, iv and 2.2 mg/kg, po; type: ADME, organism-based; conditions: in vivo; summary of the method: as §1
[3] = Oral bioavailability in Sprague-Dawley rat at 2.2 mg/kg, po; type: ADME, organism-based; conditions: in vivo; summary of the method: as §1
Rattus norvegicus = test: Reduction of glycerol in Sprague-Dawley rat at 10 mg/kg, po; type: ADME, organism-based; set-up: dose 10 mg/kg, route oral; scale not given: the % may be the effect or the level left; conditions: in vivo
Summary of the method: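 Male Sprague-Dawley rats, 12 weeks old, fasted overnight; single 10 mg/kg p.o. dose (n = 4 per group; vehicle n = 8). Orbital plexus blood under isoflurane taken at baseline (0.5 h predose) and 1, 3 and 5 h postdose into EDTA tubes with 0.1% NaF. Plasma glycerol measured on an automated analyzer as the antilipolytic endpoint.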

[4] = Drug level in Sprague-Dawley rat at 10 mg/kg, po after 1 hr; type: ADME, organism-based; set-up: dose 10 mg/kg, route oral; conditions: in vivo, read-out: Drug uptake
Summary of the method: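 Overnight-fasted male Sprague-Dawley rats received 10 mg/kg p.o. (n = 4). Plasma from orbital blood was collected into EDTA/NaF tubes, stored at -80 °C, and drug measured by turbulent-flow chromatography–MS/MS against plasma calibration curves (10-3000 ng/mL).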

Cytochrome P450 2C9 = Cytochrome P450 2C9 (Homo sapiens, UniProt P11712); test: Inhibition of CYP2C9 in human liver microsome; type: ADME; conditions: microsomes
[5] = target: T2, Hepatic triacylglycerol lipase (Homo sapiens) (UniProt P11150); test: Inhibition of hepatic lipase
T2 sequence (whole entry): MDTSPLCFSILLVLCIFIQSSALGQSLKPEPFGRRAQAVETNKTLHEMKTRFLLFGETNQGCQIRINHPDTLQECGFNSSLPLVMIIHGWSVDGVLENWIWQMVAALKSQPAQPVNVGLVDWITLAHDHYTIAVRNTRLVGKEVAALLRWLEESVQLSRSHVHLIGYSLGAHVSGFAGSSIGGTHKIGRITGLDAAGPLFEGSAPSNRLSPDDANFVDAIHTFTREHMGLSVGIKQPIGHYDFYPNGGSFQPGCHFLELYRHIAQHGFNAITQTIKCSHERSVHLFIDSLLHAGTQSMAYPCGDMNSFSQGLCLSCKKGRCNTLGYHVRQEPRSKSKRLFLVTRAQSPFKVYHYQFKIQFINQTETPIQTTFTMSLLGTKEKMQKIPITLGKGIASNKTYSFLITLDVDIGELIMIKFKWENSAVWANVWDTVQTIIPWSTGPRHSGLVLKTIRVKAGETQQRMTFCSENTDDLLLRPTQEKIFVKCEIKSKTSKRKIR
Summary of the method: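 Lipase inhibition (pancreatic, bovine lipoprotein, human hepatic) used a fluorochrome (NBD)-labelled triacylglyceride substrate. Inhibitor at six concentrations, 5-fold dilutions from a maximum of 100 µM, each point the mean of two measurements. IC50 from sigmoidal variable-slope nonlinear regression.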

Acetylcholinesterase = Acetylcholinesterase (Homo sapiens, UniProt P22303); test: Inhibition of acetylcholine esterase
Summary of the method: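 Acetylcholinesterase activity measured with acetylthiocholine substrate. Inhibitor at six concentrations in 5-fold steps from a maximum of 100 µM, duplicate measurements averaged. IC50 from variable-slope sigmoidal dose-response fit.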

[6] = Cmax in Sprague-Dawley rat at 1.2 mg/kg, iv and […] mg/kg, po; type: ADME, organism-based; conditions: in vivo, 2.4 mg/kg
[7] = Clearance in Sprague-Dawley rat at 1.2 mg/kg, iv and […] mg/kg, po; type: ADME, organism-based; conditions: in vivo
[8] = Oral bioavailability in Sprague-Dawley rat at 2.4 mg/kg, po; type: ADME, organism-based; conditions: in vivo
Summary of the method: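 Male Sprague-Dawley rats, 12 weeks old, dosed by oral gavage and i.v. in 10% hydroxypropyl cyclodextrin in phosphate buffer pH 7.0, with one rat per time point. Plasma was diluted 1:1 in 10% methanol, centrifuged and quantified by turbulent-flow chromatography–tandem MS against plasma calibration curves (10-3000 ng/mL).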

Cytochrome P450 2C9, sequence (P11712 whole entry): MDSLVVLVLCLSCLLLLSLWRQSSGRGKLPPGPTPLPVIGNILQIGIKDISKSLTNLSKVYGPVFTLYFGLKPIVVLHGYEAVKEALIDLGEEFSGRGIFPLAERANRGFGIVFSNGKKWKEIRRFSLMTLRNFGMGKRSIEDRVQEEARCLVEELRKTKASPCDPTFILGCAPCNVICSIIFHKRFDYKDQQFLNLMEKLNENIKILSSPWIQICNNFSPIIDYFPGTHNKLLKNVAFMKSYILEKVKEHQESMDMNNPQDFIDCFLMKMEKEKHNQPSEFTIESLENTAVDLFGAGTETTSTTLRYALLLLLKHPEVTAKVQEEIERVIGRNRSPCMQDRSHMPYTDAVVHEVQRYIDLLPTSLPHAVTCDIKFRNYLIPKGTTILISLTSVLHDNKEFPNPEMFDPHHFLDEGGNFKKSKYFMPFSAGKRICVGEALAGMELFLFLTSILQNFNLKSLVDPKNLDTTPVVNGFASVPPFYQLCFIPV
Acetylcholinesterase, sequence (P22303 whole entry): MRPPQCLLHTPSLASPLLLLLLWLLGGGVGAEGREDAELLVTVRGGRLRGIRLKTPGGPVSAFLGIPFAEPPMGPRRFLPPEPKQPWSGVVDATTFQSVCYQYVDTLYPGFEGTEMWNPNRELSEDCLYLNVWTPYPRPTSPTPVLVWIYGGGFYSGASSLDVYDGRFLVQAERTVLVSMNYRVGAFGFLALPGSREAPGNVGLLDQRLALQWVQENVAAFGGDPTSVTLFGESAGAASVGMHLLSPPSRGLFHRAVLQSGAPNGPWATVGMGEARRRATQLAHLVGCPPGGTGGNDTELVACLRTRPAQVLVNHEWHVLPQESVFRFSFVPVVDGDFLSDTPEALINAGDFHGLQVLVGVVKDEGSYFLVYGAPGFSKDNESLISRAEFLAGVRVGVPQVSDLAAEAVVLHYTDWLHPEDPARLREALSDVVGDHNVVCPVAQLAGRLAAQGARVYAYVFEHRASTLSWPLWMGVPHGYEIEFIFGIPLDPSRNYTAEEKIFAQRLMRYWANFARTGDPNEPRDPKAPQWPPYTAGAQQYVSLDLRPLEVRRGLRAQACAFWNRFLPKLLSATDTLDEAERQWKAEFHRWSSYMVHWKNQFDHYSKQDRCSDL

| Structure (SMILES) | Activity (Homo sapiens) | IC50 (Hormone-sensitive lipase) | Cmax [1] | clearance [2] | bioavailability [3] | Activity (Rattus norvegicus) | concentration at 1 h [4] | Activity (Cytochrome P450 2C9) | Activity [5] | IC50 (Acetylcholinesterase) | Cmax [6] | clearance [7] | bioavailability [8] |
| --- | --- | --- | --- | --- | --- | --- | --- | --- | --- | --- | --- | --- | --- |
| O=C(Oc1ccc(Oc2ccc(C(F)(F)F)cn2)cc1)N1CCC(CO)CC1 | inactive | 0.11 µM | 0.06 µg/mL | 2.76 L/h/kg | 10% | 59% | 0.379 µg/mL | Not Active | inactive | – | – | – | – |
| O=C(Oc1ccc(Oc2ccc(C(F)(F)F)cn2)cc1)N1CCC(O)CC1 | inactive | 0.5 µM | – | – | – | 42% | 3.2 µg/mL | Not Active | inactive | > 50 µM | 1.22 µg/mL | 0.54 L/h/kg | 56% |
